Experimental data taken from ChEMBL document CHEMBL1125789, “Synthesis and selective class III antiarrhythmic activity of novel N-heteroaralkyl-substituted 1-(aryloxy)-2-propanolamine and related propylamine derivatives” (J Med Chem, 1991).

Experiments:
[1] = system: Canis familiaris; assay: Atrial conduction time by the compound in open chest anesthetized dog, after iv administration at a dose of 5.0 mg/kg.; type: functional, Canis lupus familiaris, Cardiac atrium; parameters: unit not given here
In short: (§1)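 Mongrel dogs anesthetized with sodium pentobarbital (30 mg/kg iv, then 5 mg/kg per h), chest opened, paced at BCL 300 ms. Atrial conduction time was taken as the interval between electrograms recorded at the proximal and distal sites of the atrial recording electrode array, before and after iv or intraduodenal dosing. Values are changes from control.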

[2] = system: Canis familiaris; assay: Ventricular conduction time by the compound in open chest anesthetized dog, after id administration at a dose of 10 mg/kg.; type: functional, Canis lupus familiaris, Heart; conditions: route intraduodenal
In short: (§2)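 Mongrel dogs were anesthetized with sodium pentobarbital (30 mg/kg iv, then 5 mg/kg per h), the chest opened, and the heart paced at BCL 300 ms. Compound was given iv or intraduodenally. Ventricular conduction time was taken as the interval between electrograms at the proximal and distal sites of the recording electrode array. 2-5 dogs per dose.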

[3] = species: Canis familiaris; assay: Maximum rate of rise of the upstroke of transmembrane potential, in canine Purkinje Fibers at a concentration of 3.0 uM at 300 ms (simulating tachycardia); type: functional; parameters: unit not given here; conditions: Canis lupus familiaris, Purkinje fiber
In short: (§3)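 Isolated canine Purkinje fiber bundles were driven by square-wave pulses 2.0 ms long at 2× threshold and equilibrated ≥1 h to steady state. Each concentration was superfused 45–60 min before recording, and action potentials were sampled at 4–6 sites per fiber in control and after drug, giving Vmax and APD to −60 mV.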

[4] = species: Canis familiaris; assay: Maximum rate of rise of the upstroke of transmembrane potential, in canine Purkinje Fibers at a concentration of 1.0 uM at 1000 ms (simulating normal heart rate); type: functional; parameters: unit not given here; conditions: Canis lupus familiaris, Purkinje fiber; in short: as §3
[5] = system: Canis familiaris; assay: Atrial effective refractory period by the compound in open chest anesthetized dog, after id administration at a dose of 10 mg/kg.; type: functional, Canis lupus familiaris, Cardiac atrium; conditions: route intraduodenal
In short: (§4)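 Open-chest mongrel dogs under sodium pentobarbital anesthesia (30 mg/kg iv plus 5 mg/kg per h), paced at basic cycle length 300 ms. Atrial effective refractory period was determined by electrical stimulation before and after iv or intraduodenal compound and reported as change from control.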

[6] = system: Canis familiaris; assay: Mean arterial pressure by the compound in open chest anesthetized dog, after id administration at a dose of 10 mg/kg.; type: functional, Canis lupus familiaris, Artery; conditions: route intraduodenal
In short: (§5)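 Hemodynamics (heart rate, mean arterial pressure) recorded in pentobarbital-anesthetized (30 mg/kg iv, 5 mg/kg per h maintenance) open-chest mongrel dogs during the refractoriness study at BCL 300 ms. Readings were taken before and after iv or intraduodenal compound and expressed as change from control.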

[7] = species: Canis familiaris; assay: Repolarization to reach -60mV, in canine Purkinje Fibers at a concentration of 1.0 uM at 300 ms (simulating tachycardia); type: functional, Canis lupus familiaris, Purkinje fiber; in short: as §3
[8] = species: Canis familiaris; assay: Maximum rate of rise of the upstroke of transmembrane potential, in canine Purkinje Fibers at a concentration of 3.0 uM at 1000 ms (simulating normal heart rate); type: functional; parameters: unit not given here; conditions: Canis lupus familiaris, Purkinje fiber; in short: as §3
[9] = system: Canis familiaris; assay: Heart beat by the compound in open chest anesthetized dog, after id administration at a dose of 10 mg/kg.; type: functional, Canis lupus familiaris; conditions: route intraduodenal; in short: as §5
[10] = species: Canis familiaris; assay: repolarization to reach -60mV, in canine Purkinje Fibers at a concentration of 3.0 uM at 1000 ms (simulating normal heart rate); type: functional, Canis lupus familiaris, Purkinje fiber
In short: (§6)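 Purkinje fiber bundles were stimulated with square-wave current pulses of 2.0 ms at twice threshold and equilibrated for at least 1 h, or until action potential parameters were steady. Each concentration was superfused for 45-60 min to reach steady state. Action potentials were recorded at four to six sites per fiber, under control and after drug.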

[11] = species: Canis familiaris; assay: Maximum rate of rise of the upstroke of transmembrane potential, in canine Purkinje Fibers at a concentration of 1.0 uM at 300 ms (simulating tachycardia); type: functional; parameters: unit not given here; conditions: Canis lupus familiaris, Purkinje fiber; in short: as §3
[12] = system: Canis familiaris; assay: Mean arterial pressure by the compound in open chest anesthetized dog, after iv administration at a dose of 5.0 mg/kg.; type: functional, Canis lupus familiaris, Artery; parameters: unit not given here; in short: as §5
[13] = system: Canis familiaris; assay: Atrial conduction time by the compound in open chest anesthetized dog, after id administration at a dose of 10 mg/kg.; type: functional, Canis lupus familiaris, Cardiac atrium; conditions: route intraduodenal; in short: as §1
[14] = species: Canis familiaris; assay: Repolarization to reach -60mV, in canine Purkinje Fibers at a concentration of 3.0 uM at 300 ms (simulating tachycardia); type: functional, Canis lupus familiaris, Purkinje fiber; in short: as §3
[15] = species: Canis familiaris; assay: Maximum rate of rise of the upstroke of transmembrane potential, in canine Purkinje Fibers at a concentration of 0.3 uM at 1000 ms (simulating normal heart rate); type: functional; parameters: unit not given here; conditions: Canis lupus familiaris, Purkinje fiber; in short: as §3
[16] = system: Canis familiaris; assay: Ventricular conduction time by the compound in open chest anesthetized dog, after iv administration at a dose of 5.0 mg/kg.; type: functional, Canis lupus familiaris, Heart; parameters: unit not given here; in short: as §2
[17] = system: Canis familiaris; assay: Ventricular effective refractory period by the compound in open chest anesthetized dog, after iv administration at a dose of 5.0 mg/kg.; type: functional, Canis lupus familiaris, Heart; parameters: unit not given here
[18] = species: Canis familiaris; assay: Repolarization to reach -60mV, in canine Purkinje Fibers at a concentration of 0.3 uM at 300 ms (simulating tachycardia); type: functional, Canis lupus familiaris, Purkinje fiber; in short: as §3
[19] = species: Canis familiaris; assay: Maximum rate of rise of the upstroke of transmembrane potential, in canine Purkinje Fibers at a concentration of 0.3 uM at 300 ms (simulating tachycardia); type: functional; parameters: unit not given here; conditions: Canis lupus familiaris, Purkinje fiber; in short: as §3
[20] = system: Canis familiaris; assay: Ventricular effective refractory period by the compound in open chest anesthetized dog, after id administration at a dose of 10 mg/kg.; type: functional, Canis lupus familiaris, Heart; conditions: route intraduodenal
[21] = system: Canis familiaris; assay: Heart beat by the compound in open chest anesthetized dog, after iv administration at a dose of 5.0 mg/kg.; type: functional, Canis lupus familiaris; parameters: unit not given here; in short: as §5
[22] = species: Canis familiaris; assay: repolarization to reach -60mV, in canine Purkinje Fibers at a concentration of 0.3 uM at 1000 ms (simulating normal heart rate); type: functional, Canis lupus familiaris, Purkinje fiber; in short: as §6
[23] = species: Canis familiaris; assay: repolarization to reach -60mV, in canine Purkinje Fibers at a concentration of 1.0 uM at 1000 ms (simulating normal heart rate); type: functional, Canis lupus familiaris, Purkinje fiber; in short: as §6
[24] = system: Canis familiaris; assay: Atrial effective refractory period by the compound in open chest anesthetized dog, after iv administration at a dose of 5.0 mg/kg.; type: functional, Canis lupus familiaris, Cardiac atrium; parameters: unit not given here; in short: as §4

`CN(Cc1ccc2ccccc2n1)CC(O)COc1ccc(NS(C)(=O)=O)cc1` (centres undefined) was tested, and the ACT [1] was -9, the VCT [2] was 1 and the Vmax [3] was -9. For the same compound, the Vmax [4] was 6, the AERP [5] was 31 and the MBP [6] was -5. The APD [7] was 19%, the Vmax [8] was -7 and the HR [9] was -15. It also gave an APD [10] of 62%, a Vmax [11] of 15 and an MBP [12] of -9. The ACT [13] was -4, the APD [14] was 27% and the Vmax [15] was -2. For the same compound, the VCT [16] was -2, the VERP [17] was 21 and the APD [18] was 8%. For the same compound, the Vmax [19] was 5, the VERP [20] was 20 and the HR [21] was -18. The APD [22] was 19%, the APD [23] was 43% and the AERP [24] was 45.
